This note sets out measurements from ChEMBL document CHEMBL1811805, “Molecular factors governing inhibition of arylimidamides against Leishmania: conservative computational modeling to improve chemotherapies” (Bioorg Med Chem, 2011).

As usually defined, the IC50 is the midpoint of a concentration-inhibition curve. A higher IC50 goes with lower potency.

For one experiment, the system named is Leishmania donovani. The experiment in a line: Antileishmanial activity against Leishmania donovani axenic amastigotes after 3 days by tetrazolium dye based spectrophotometric analysis at pH 5.5. The class given is functional, organism-based. The following applies: 72 h. The method in brief: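 Ld1s axenic amastigote-like L. donovani grown in potassium-based medium, pH 5.5, 37 °C; exposed to compounds for three days; tetrazolium dye added and read spectrophotometrically. IC50 (μM) averaged with standard errors, n ≥ 3.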

The subject of a further experiment is Leishmania amazonensis. The experiment in a line: Antileishmanial activity against beta-lactamase transfected Leishmania amazonensis promastigotes infected in macrophages after 72 hrs by spectrophotometric analysis. In kind it is functional, organism-based. The method in brief:
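Macrophages plated and adhered overnight; infected with β-lactamase-transfected L. amazonensis promastigotes (MOI 5:1) overnight; compounds added for 72 hours at 34 °C; nitrocefin in lysis buffer added for 3 to 5 hours further; absorbance read at 490 nm. IC50 (μM) averaged with standard errors, n ≥ 3.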

In the case of `CC(C)CCOc1cc(NC(=N)c2ncccn2)ccc1-c1ccc(-c2ccc(NC(=N)c3ncccn3)cc2OCCC(C)C)o1`, the IC50 with Leishmania donovani is 7.9 µM; in the experiment with Leishmania amazonensis, 0.32 µM.
